Measurements from ChEMBL document CHEMBL5046217, “Discovery of New Imidazo[2,1-b]thiazole Derivatives as Potent Pan-RAF Inhibitors with Promising In Vitro and In Vivo Anti-melanoma Activity” (J Med Chem, 2021).
One block for each molecule: values may come before it.

Key:
[1] = biological target: Mitogen-activated protein kinase 8 (Homo sapiens, UniProt P45983); test: Inhibition of MAPK8 (unknown origin) incubated for 1 hr by qPCR analysis
In short: (§1)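 Competition binding assay. Kinases were either T7-phage-tagged (grown in an E. coli BL21-derived host) or expressed in HEK-293 cells and DNA-tagged. […] Bound kinase was eluted with non-biotinylated ligand and quantified by qPCR.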

[2] = biological target: Serine/threonine-protein kinase B-raf (Homo sapiens, UniProt P15056); test: Inhibition of human wild type BRAF using myelin basic protein as substrate in presence of [gamma-33P]ATP incubated for 40 mins by scintillation counting method
In short: (§2)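 Radiometric kinase assay run at Reaction Biology. Kinase (5−10 mU) in 25 mM Tris pH 7.5, 0.02 mM EGTA, 10 mM magnesium acetate with 0.66 mg/mL myelin basic protein and [γ-33P]ATP at 1 μM ATP. Reaction started with Mg-ATP and run 40 min at room temperature, then stopped with 3% phosphoric acid. Spotted on P30 filtermat, washed, scintillation counted.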

[3] = biological target: Mitogen-activated protein kinase kinase kinase 20 (Homo sapiens, UniProt Q9NYL2); test: Inhibition of ZAK (unknown origin) incubated for 1 hr by qPCR analysis; in short: as §1
[4] = biological target: Tyrosine-protein kinase ABL1 (Homo sapiens, UniProt P00519); test: Inhibition of ABL1 (unknown origin) incubated for 1 hr by qPCR analysis
[5] = biological target: Mitogen-activated protein kinase 14 (Homo sapiens, UniProt Q16539); test: Inhibition of MAPK14 (unknown origin) incubated for 1 hr by qPCR analysis; in short: as §1
[6] = biological target: Mitogen-activated protein kinase 11 (Homo sapiens, UniProt Q15759); test: Inhibition of MAPK11 (unknown origin) incubated for 1 hr by qPCR analysis; in short: as §1
[7] = biological target: Serine/threonine-protein kinase/endoribonuclease IRE1 (Homo sapiens, UniProt O75460); test: Inhibition of ERN1 (unknown origin) incubated for 1 hr by qPCR analysis; in short: as §1
[8] = biological target: RAF proto-oncogene serine/threonine-protein kinase (Homo sapiens, UniProt P04049); test: Inhibition of human wild type CRAF using myelin basic protein as substrate in presence of [gamma-33P]ATP incubated for 40 mins by scintillation counting method
[9] = biological target: Homeodomain-interacting protein kinase 1 (Homo sapiens, UniProt Q86Z02); test: Inhibition of HIPK1 (unknown origin) incubated for 1 hr by qPCR analysis; in short: as §1
[10] = biological target: T1, Receptor-type tyrosine-protein kinase FLT3 (Homo sapiens, UniProt P36888); test: Inhibition of FLT3 (unknown origin) incubated for 1 hr by qPCR analysis; in short: as §1
T1 sequence (P36888 whole entry): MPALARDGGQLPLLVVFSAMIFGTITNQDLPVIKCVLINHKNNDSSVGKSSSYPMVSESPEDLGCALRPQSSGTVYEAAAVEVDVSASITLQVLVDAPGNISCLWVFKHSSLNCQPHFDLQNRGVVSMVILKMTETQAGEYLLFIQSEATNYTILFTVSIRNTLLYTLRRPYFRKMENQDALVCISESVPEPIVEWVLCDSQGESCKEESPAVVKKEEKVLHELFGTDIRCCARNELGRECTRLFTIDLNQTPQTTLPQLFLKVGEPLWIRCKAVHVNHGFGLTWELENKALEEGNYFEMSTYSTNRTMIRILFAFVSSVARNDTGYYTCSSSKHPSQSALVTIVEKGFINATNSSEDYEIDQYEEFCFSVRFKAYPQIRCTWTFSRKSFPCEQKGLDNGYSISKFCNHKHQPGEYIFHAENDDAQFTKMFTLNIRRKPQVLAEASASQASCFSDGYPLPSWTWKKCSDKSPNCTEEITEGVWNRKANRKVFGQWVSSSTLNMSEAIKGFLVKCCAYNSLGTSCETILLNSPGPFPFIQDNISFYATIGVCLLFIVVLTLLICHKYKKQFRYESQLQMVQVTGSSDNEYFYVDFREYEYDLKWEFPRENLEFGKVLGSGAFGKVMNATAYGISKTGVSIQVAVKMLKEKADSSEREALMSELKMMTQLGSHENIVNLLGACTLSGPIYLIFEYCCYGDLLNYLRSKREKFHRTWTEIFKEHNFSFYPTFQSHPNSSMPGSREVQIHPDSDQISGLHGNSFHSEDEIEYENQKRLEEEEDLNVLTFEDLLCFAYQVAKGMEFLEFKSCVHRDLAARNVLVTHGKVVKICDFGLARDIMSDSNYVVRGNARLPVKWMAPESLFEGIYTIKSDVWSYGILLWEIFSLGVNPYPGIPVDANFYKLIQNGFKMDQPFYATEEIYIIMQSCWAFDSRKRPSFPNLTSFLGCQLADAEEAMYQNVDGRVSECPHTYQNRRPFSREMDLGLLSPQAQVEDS

UACC-62 [11] = test: Antiproliferative activity against human UACC-62 cells assessed as total growth inhibition measured after 48 hrs by SRB assay; details: UACC-62, 48 h
SK-MEL-28 [12] = test: Antiproliferative activity against human SK-MEL-28 cells assessed as total growth inhibition measured after 48 hrs by SRB assay; details: SK-MEL-28, 48 h
[13] = tested on: Panel melanoma (Carcinoma cell lines); test: cells; details: Homo sapiens, 48 h, read-out: INH
[14] = tested on: Panel leukemia (Carcinoma cell lines); test: Antiproliferative activity against human Panel leukemia (Carcinoma cell lines) assessed as cell growth inhibition measured after 48 hrs by SRB assay
[15] = biological target: Serine/threonine-protein kinase B-raf (Homo sapiens, UniProt P15056, V600E); test: Inhibition of human BRAF V600E mutant using myelin basic protein as substrate in presence of [gamma-33P]ATP incubated for 40 mins by scintillation counting method; in short: as §2
Malme-3M [16] = test: Antiproliferative activity against human Malme-3M cells assessed as cell growth inhibition measured after 48 hrs by SRB assay
MDA-MB-435 [17] = test: Antiproliferative activity against human MDA-MB-435 cells assessed as cell growth inhibition measured after 48 hrs by SRB assay; details: MDA-MB-435, 48 h
LOX IMVI [18] = test: Antiproliferative activity against human LOX IMVI cells assessed as total growth inhibition measured after 48 hrs by SRB assay
M14 [19] = test: Antiproliferative activity against human M14 cells assessed as cell growth inhibition measured after 48 hrs by SRB assay; details: M14, 48 h
SK-MEL-2 [20] = test: Antiproliferative activity against human SK-MEL-2 cells assessed as cell growth inhibition measured after 48 hrs by SRB assay; details: SK-MEL-2, 48 h
[21] = tested on: Panel breast (Carcinoma cell lines); test: Antiproliferative activity against human Panel breast (Carcinoma cell lines) assessed as cell growth inhibition measured after 48 hrs by SRB assay
MDA-MB-435 [22] = test: Antiproliferative activity against human MDA-MB-435 cells assessed as total growth inhibition measured after 48 hrs by SRB assay; details: MDA-MB-435, 48 h
UACC-62 [23] = test: Antiproliferative activity against human UACC-62 cells assessed as cell growth inhibition measured after 48 hrs by SRB assay; details: UACC-62, 48 h
[24] = tested on: Panel CNS (Carcinoma cell lines); test: Antiproliferative activity against human Panel CNS (Carcinoma cell lines) assessed as cell growth inhibition measured after 48 hrs by SRB assay
M14 [25] = test: Antiproliferative activity against human M14 cells assessed as total growth inhibition measured after 48 hrs by SRB assay; details: M14, 48 h
[26] = tested on: Panel colon (Carcinoma cell lines); test: Antiproliferative activity against human Panel colon (Carcinoma cell lines) assessed as cell growth inhibition measured after 48 hrs by SRB assay
[27] = tested on: Panel prostate (Carcinoma cell lines); test: Antiproliferative activity against human Panel prostate (Carcinoma cell lines) assessed as cell growth inhibition measured after 48 hrs by SRB assay
[28] = Cytotoxicity against human BJ cells assessed as cell growth inhibition incubated for 48 hrs by MTT assay; assay type: toxicity, cell-based
In short: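 BJ1 normal skin fibroblasts were seeded at 10 × 10³ cells/well with compound in triplicate wells and grown in DMEM-F12 at 37 °C, 5% CO₂, across an eight-point dilution series. Growth inhibition was calculated as (1 − T/C) × 100, and IC50 was taken from the dose–response curve.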

[29] = tested on: Panel melanoma (Carcinoma cell lines); test: Antiproliferative activity against human Panel melanoma (Carcinoma cell lines) assessed as cell growth inhibition measured after 48 hrs by SRB assay
LOX IMVI [30] = test: Antiproliferative activity against human LOX IMVI cells assessed as cell growth inhibition measured after 48 hrs by SRB assay
SK-MEL-28 [31] = test: Antiproliferative activity against human SK-MEL-28 cells assessed as cell growth inhibition measured after 48 hrs by SRB assay; details: SK-MEL-28, 48 h
in vitro = details: human, BJ cells and Malme-3M cells
SK-MEL-5 [32] = test: Antiproliferative activity against human SK-MEL-5 cells assessed as total growth inhibition measured after 48 hrs by SRB assay; details: SK-MEL-5, 48 h
SK-MEL-5 [33] = test: Antiproliferative activity against human SK-MEL-5 cells assessed as cell growth inhibition measured after 48 hrs by SRB assay; details: SK-MEL-5, 48 h
NSCLC = test: Antiproliferative activity against human NSCLC cell line assessed as cell growth inhibition measured after 48 hrs by SRB assay
[34] = tested on: Panel ovarian (Carcinoma cell lines); test: Antiproliferative activity against human Panel ovarian (Carcinoma cell lines) assessed as cell growth inhibition measured after 48 hrs by SRB assay
UACC-257 [35] = test: Antiproliferative activity against human UACC-257 cells assessed as cell growth inhibition measured after 48 hrs by SRB assay; details: UACC-257, 48 h
[36] = tested on: Panel renal (Carcinoma cell lines); test: Antiproliferative activity against human Panel renal (Carcinoma cell lines) assessed as cell growth inhibition measured after 48 hrs by SRB assay
SK-MEL-2 [37] = test: Antiproliferative activity against human SK-MEL-2 cells assessed as total growth inhibition measured after 48 hrs by SRB assay; details: SK-MEL-2, 48 h
UACC-257 [38] = test: Antiproliferative activity against human UACC-257 cells assessed as total growth inhibition measured after 48 hrs by SRB assay; details: UACC-257, 48 h
[39] = Cytotoxicity against human L132 cells assessed as cell growth inhibition incubated for 48 hrs by MTT assay; assay type: toxicity, cell-based
Malme-3M [40] = test: Antiproliferative activity against human Malme-3M cells assessed as total growth inhibition measured after 48 hrs by SRB assay
[41] = tested on: Panel colon (Carcinoma cell lines); test: cells; details: Homo sapiens, 48 h, read-out: INH

Sequence of RAF proto-oncogene serine/threonine-protein kinase (P04049 whole entry): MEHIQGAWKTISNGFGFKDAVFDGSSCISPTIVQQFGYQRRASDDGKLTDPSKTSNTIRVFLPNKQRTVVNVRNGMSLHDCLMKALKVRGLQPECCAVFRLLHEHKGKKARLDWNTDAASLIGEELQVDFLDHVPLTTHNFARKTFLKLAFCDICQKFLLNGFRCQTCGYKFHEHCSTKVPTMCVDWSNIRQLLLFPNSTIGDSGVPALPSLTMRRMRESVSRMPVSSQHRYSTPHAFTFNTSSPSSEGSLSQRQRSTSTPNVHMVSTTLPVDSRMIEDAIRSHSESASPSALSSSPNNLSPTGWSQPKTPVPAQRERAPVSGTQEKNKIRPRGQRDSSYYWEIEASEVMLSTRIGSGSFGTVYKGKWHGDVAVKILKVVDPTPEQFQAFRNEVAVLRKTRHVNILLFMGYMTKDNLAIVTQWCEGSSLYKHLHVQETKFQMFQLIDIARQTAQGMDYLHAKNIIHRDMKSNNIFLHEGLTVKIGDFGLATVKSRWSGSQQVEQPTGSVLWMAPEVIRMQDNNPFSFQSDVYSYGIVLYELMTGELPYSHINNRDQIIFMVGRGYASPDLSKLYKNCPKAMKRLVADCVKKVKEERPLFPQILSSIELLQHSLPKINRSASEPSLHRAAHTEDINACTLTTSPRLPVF
Sequence of Serine/threonine-protein kinase B-raf (Homo sapiens, UniProt P15056) (P15056 whole entry): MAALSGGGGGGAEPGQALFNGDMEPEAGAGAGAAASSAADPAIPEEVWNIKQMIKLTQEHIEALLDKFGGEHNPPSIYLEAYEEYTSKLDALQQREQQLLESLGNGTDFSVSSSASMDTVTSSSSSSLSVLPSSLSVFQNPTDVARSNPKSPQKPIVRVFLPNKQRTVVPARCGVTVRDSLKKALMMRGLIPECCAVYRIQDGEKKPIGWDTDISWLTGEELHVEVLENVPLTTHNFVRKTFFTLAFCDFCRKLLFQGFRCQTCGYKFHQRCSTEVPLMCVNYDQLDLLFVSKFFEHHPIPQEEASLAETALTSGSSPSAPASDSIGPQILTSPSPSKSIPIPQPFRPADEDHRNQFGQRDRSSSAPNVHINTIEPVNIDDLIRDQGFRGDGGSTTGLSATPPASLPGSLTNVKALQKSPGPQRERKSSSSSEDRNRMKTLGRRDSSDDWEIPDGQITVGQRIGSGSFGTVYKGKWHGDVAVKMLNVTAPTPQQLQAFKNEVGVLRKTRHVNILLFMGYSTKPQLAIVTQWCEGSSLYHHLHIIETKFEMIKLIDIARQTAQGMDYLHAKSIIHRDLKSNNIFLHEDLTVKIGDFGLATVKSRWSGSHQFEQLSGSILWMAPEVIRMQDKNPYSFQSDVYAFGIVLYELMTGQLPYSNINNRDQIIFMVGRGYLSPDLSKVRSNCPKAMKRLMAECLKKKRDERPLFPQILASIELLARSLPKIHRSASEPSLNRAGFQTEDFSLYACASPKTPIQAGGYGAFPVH
Sequence of Serine/threonine-protein kinase B-raf (Homo sapiens, UniProt P15056, V600E) (P15056 2-766 V600E limits assumed): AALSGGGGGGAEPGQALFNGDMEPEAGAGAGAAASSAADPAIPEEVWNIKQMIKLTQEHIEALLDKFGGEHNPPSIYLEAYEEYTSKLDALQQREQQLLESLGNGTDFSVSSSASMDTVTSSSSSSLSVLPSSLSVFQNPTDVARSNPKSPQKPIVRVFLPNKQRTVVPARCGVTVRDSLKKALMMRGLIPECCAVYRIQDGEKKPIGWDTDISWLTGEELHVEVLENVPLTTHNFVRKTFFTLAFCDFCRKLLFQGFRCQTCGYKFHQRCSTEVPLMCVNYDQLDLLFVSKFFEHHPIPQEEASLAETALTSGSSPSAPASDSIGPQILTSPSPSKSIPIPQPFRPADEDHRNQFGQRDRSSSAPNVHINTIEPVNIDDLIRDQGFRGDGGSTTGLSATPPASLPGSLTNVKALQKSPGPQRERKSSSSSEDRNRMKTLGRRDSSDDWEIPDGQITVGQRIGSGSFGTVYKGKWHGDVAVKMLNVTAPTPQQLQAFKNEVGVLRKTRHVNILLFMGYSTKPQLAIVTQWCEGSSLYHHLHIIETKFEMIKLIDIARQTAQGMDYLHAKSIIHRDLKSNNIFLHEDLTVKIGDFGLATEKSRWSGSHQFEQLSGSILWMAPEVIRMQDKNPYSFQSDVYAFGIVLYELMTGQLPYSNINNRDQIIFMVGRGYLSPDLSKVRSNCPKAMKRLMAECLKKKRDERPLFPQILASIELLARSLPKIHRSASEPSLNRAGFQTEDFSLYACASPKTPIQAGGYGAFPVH
Sequence of Mitogen-activated protein kinase 11 (Q15759 whole entry): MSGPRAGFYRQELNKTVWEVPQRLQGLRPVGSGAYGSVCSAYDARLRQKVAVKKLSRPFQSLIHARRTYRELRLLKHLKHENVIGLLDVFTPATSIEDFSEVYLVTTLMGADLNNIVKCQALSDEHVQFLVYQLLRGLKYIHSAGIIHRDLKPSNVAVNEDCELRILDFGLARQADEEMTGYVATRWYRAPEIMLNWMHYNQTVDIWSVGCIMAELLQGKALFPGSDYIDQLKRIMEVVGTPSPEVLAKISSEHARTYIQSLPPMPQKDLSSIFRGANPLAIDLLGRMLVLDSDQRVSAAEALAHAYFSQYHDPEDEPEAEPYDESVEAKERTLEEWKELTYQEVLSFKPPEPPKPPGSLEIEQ
Sequence of Mitogen-activated protein kinase 14 (Q16539 whole entry): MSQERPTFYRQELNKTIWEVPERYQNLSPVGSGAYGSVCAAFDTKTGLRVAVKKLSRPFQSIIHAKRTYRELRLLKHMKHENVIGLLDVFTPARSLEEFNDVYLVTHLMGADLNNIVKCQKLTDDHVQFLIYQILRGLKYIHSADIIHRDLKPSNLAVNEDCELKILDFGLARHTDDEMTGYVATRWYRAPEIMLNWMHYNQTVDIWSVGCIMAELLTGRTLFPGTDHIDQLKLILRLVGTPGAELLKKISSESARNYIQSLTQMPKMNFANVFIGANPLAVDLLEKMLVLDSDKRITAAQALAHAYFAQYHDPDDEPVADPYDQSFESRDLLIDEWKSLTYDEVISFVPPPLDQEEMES
Sequence of Tyrosine-protein kinase ABL1 (P00519 whole entry): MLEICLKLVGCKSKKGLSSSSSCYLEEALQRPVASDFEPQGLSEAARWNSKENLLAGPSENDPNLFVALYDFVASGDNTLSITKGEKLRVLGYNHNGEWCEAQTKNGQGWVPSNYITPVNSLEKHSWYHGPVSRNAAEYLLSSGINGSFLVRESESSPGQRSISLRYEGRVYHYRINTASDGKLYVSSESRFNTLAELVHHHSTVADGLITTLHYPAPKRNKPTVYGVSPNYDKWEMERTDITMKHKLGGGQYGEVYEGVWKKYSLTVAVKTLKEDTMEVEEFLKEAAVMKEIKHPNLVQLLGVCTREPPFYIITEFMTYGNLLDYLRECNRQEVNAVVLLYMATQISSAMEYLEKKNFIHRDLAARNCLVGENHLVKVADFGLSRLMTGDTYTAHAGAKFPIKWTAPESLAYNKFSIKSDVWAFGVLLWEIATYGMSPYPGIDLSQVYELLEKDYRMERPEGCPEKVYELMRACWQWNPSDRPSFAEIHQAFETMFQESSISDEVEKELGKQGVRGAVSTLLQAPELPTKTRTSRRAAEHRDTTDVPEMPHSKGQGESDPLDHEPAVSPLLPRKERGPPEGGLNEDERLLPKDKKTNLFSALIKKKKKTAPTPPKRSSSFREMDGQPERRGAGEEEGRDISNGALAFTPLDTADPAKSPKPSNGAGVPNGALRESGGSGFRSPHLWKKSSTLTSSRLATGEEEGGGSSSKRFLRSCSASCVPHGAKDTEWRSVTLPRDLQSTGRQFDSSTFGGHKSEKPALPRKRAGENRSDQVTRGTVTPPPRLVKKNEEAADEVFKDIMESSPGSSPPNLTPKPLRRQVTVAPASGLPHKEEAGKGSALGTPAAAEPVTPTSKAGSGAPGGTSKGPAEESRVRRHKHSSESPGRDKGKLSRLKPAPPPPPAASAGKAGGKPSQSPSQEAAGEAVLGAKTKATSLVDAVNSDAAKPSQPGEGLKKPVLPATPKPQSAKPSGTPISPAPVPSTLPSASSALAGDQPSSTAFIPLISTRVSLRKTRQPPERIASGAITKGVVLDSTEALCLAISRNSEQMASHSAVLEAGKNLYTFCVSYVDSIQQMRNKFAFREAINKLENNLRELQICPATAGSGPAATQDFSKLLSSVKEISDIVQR
Sequence of Mitogen-activated protein kinase 8 (P45983 whole entry): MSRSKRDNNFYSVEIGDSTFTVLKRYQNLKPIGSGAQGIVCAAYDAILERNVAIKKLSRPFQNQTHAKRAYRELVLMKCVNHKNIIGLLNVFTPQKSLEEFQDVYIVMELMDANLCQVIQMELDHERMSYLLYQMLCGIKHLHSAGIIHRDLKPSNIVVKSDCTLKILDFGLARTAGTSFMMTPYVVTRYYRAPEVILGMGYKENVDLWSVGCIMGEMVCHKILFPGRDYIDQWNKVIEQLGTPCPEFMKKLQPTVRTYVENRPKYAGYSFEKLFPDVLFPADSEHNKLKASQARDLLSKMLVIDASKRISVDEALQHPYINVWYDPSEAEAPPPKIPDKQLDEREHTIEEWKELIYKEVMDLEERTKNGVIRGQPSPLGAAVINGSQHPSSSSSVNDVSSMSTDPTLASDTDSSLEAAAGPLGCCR

IC50 [1]: 1.35 µM
IC50 [2]: 0.0027 µM
IC50 [3]: 7.58 µM
IC50 [4]: 10.4 µM
IC50 [5]: 2.01 µM
IC50 [6]: 1.21 µM
IC50 [7]: 9.54 µM
IC50 [8]: 0.006 µM
IC50 [9]: 5.13 µM
IC50 [10]: 1.99 µM
SMILES: O=S(=O)(NCCNc1nccc(-c2c(-c3cccc(O)c3)nc3sccn23)n1)c1ccc(F)cc1

IC50 [14]: 11.9 µM
IC50 [15]: 0.00377 µM
IC50 [2]: 0.00633 µM
IC50 (MDA-MB-435 [17]): 0.49 µM
IC50 (SK-MEL-2 [20]): 2.26 µM
IC50 [21]: 11.9 µM
IC50 [24]: 16.4 µM
IC50 [26]: 8.08 µM
IC50 [27]: 11.6 µM
IC50 [29]: 1.79 µM
IC50 (SK-MEL-28 [31]): 0.24 µM
IC50 (SK-MEL-5 [33]): 0.348 µM
IC50 [8]: 0.00196 µM
IC50 [34]: 12.1 µM
IC50 [36]: 5.98 µM
SMILES: CN1CCCN(CCNc2nccc(-c3c(-c4cccc(O)c4)nc4sccn34)n2)S1(=O)=O
TGI (UACC-62 [11]): 3.14 µM
TGI (SK-MEL-28 [12]): 52 µM
inhibition at 10 µM [13]: 84.8%
IC50 (Malme-3M [16]): 0.036 µM
TGI (LOX IMVI [18]): 28.2 µM
IC50 (M14 [19]): 0.174 µM
TGI (MDA-MB-435 [22]): 51.6 µM
IC50 (UACC-62 [23]): 0.058 µM
TGI (M14 [25]): 12.9 µM
IC50 at 48 h [28]: 75.6 µM
IC50 (LOX IMVI [30]): 4.36 µM
selectivity ratio (in vitro): 2100
TGI (SK-MEL-5 [32]): 10.3 µM
IC50 (NSCLC): 13.6 µM
IC50 (UACC-257 [35]): 8.21 µM
TGI (SK-MEL-2 [37]): 7.36 µM
TGI (UACC-257 [38]): > 100 µM
IC50 at 48 h [39]: 93.6 µM
TGI (Malme-3M [40]): 0.408 µM

IC50 [15]: 0.169 µM
IC50 [2]: 0.921 µM
IC50 [8]: 0.19 µM
SMILES: COc1cccc(-c2nc3sccn3c2-c2ccnc(NCCNS(=O)(=O)c3ccc4ccccc4c3)n2)c1
inhibition at 10 µM [41]: 83.1%
